Laboratory results taken from ChEMBL document CHEMBL1144047, “Design and synthesis of diketopiperazine and acyclic analogs related to the caprazamycins and liposidomycins as potential antibacterial agents” (2008).
Converted amounts (≈) assume the structure as drawn.

Legend:
Assay type in all cases: functional
[1] = system: Mycolicibacterium smegmatis; test: Antibacterial activity against Mycobacterium smegmatis ATCC607 after 42 hrs by serial agar dilution method
Procedure, shortened: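 Serial agar dilution MIC using Mueller–Hinton agar containing 5% glycerol; growth read after 42 h at 37 °C.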

[2] = system: Corynebacterium bovis; test: Antibacterial activity against Corynebacterium bovis 1810 after 18 hrs by serial agar dilution method
Procedure, shortened: (§1)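 MIC determined by serial agar dilution on plain Mueller–Hinton agar; read after 18 h incubation at 37 °C.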

[3] = system: Mycobacterium tuberculosis; test: Antibacterial activity against Mycobacterium tuberculosis H37Rv at 6.25 ug/ml by microplate Alamar blue assay
Procedure, shortened: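 M. tuberculosis H37Rv (ATCC 27294) grown in BACTEC 12B medium; microplate Alamar blue assay; growth inhibition rate recorded at 6.25 µg/mL.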

[4] = system: Micrococcus luteus; test: Antibacterial activity against Micrococcus luteus FDA16 after 18 hrs by serial agar dilution method; procedure, shortened: as §1
[5] = system: Staphylococcus aureus; test: Antibacterial activity against Staphylococcus aureus Smith after 18 hrs by serial agar dilution method; procedure, shortened: as §1
[6] = system: Staphylococcus aureus; test: Antibacterial activity against MDR-Staphylococcus aureus MS9610 after 18 hrs by serial agar dilution method
Procedure, shortened: (§2)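 MIC by serial agar dilution on Mueller–Hinton agar (no supplement for staphylococci); plates read after 18 h incubation at 37 °C.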

[7] = system: Micrococcus luteus; test: Antibacterial activity against Micrococcus luteus PCI1001 after 18 hrs by serial agar dilution method; conditions: PCI1001, 18 h; procedure, shortened: as §1
[8] = system: Enterococcus faecalis; test: Antibacterial activity against Enterococcus faecalis NCTC-12201 after 18 hrs by serial agar dilution method
Procedure, shortened: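 MIC by serial agar dilution on Mueller–Hinton agar supplemented with 5% sheep blood; plates incubated 18 hours at 37 °C under 5% CO₂ before reading.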

[9] = system: Bacillus subtilis; test: Antibacterial activity against Bacillus subtilis NRRLB-558 after 18 hrs by serial agar dilution method; procedure, shortened: as §1
[10] = system: Staphylococcus aureus; test: Antibacterial activity against methicillin-resistant Staphylococcus aureus 5 after 18 hrs by serial agar dilution method; procedure, shortened: as §2

Structure (SMILES) | MIC [1] | MIC [2] | inhibition at 6.25 µg/mL [3] | MIC [4] | MIC [5] | MIC [6] | MIC [7] | MIC [8] | MIC [9] | MIC [10]
NC[C@H]1O[C@@H](O[C@H]([C@H]2O[C@@H](n3ccc(=O)[nH]c3=O)[C@H](O)[C@@H]2O)[C@H](N)C(=O)N[C@H](COC(=O)c2ccc(-c3ccccc3)cc2)C(=O)O)[C@H](O)[C@@H]1O | 100 µg/mL (≈ 140 µM) | > 100 µg/mL | 27% | > 100 µg/mL | > 100 µg/mL | > 100 µg/mL | > 100 µg/mL | > 100 µg/mL | > 100 µg/mL | –
NC[C@H]1O[C@@H](O[C@H]([C@H]2O[C@@H](n3ccc(=O)[nH]c3=O)[C@H](O)[C@@H]2O)[C@@H]2NC(=O)[C@@H](COC(=O)c3ccc(-c4ccccc4)cc3)NC2=O)[C@H](O)[C@@H]1O | > 100 µg/mL | > 100 µg/mL | 29% | > 100 µg/mL | > 100 µg/mL | > 100 µg/mL | > 100 µg/mL | > 100 µg/mL | > 100 µg/mL | –
NC[C@H]1O[C@@H](O[C@H]([C@H]2O[C@@H](n3ccc(=O)[nH]c3=O)[C@H](O)[C@@H]2O)[C@H](N)C(=O)N[C@@H](CO)C(=O)O)[C@H](O)[C@@H]1O | 100 µg/mL (≈ 187 µM) | > 100 µg/mL | – | > 100 µg/mL | > 100 µg/mL | > 100 µg/mL | > 100 µg/mL | > 100 µg/mL | > 100 µg/mL | –
CCCCCCCCCCCCCCCC(=O)OC[C@H](NC(=O)[C@@H](N)[C@H](O[C@@H]1O[C@H](CN)[C@@H](O)[C@H]1O)[C@H]1O[C@@H](n2ccc(=O)[nH]c2=O)[C@H](O)[C@@H]1O)C(=O)O | 100 µg/mL (≈ 129 µM) | 12.5 µg/mL (≈ 16.2 µM) | 51% | 50 µg/mL (≈ 64.6 µM) | 25 µg/mL (≈ 32.3 µM) | 50 µg/mL (≈ 64.6 µM) | 25 µg/mL (≈ 32.3 µM) | 50 µg/mL (≈ 64.6 µM) | 25 µg/mL (≈ 32.3 µM) | 50 µg/mL (≈ 64.6 µM)
CCCCCCCCCCCCCCCC(=O)OC[C@@H](NC(=O)[C@@H](N)[C@H](O[C@@H]1O[C@H](CN)[C@@H](O)[C@H]1O)[C@H]1O[C@@H](n2ccc(=O)[nH]c2=O)[C@H](O)[C@@H]1O)C(=O)O | 50 µg/mL (≈ 64.6 µM) | 12.5 µg/mL (≈ 16.2 µM) | 59% | 50 µg/mL (≈ 64.6 µM) | 25 µg/mL (≈ 32.3 µM) | 50 µg/mL (≈ 64.6 µM) | 12.5 µg/mL (≈ 16.2 µM) | 50 µg/mL (≈ 64.6 µM) | 25 µg/mL (≈ 32.3 µM) | 50 µg/mL (≈ 64.6 µM)
NC[C@H]1O[C@@H](O[C@H]([C@H]2O[C@@H](n3ccc(=O)[nH]c3=O)[C@H](O)[C@@H]2O)[C@H](N)C(=O)N[C@@H](COC(=O)c2ccc(-c3ccccc3)cc2)C(=O)O)[C@H](O)[C@@H]1O | 100 µg/mL (≈ 140 µM) | 100 µg/mL (≈ 140 µM) | 52% | > 100 µg/mL | > 100 µg/mL | > 100 µg/mL | 50 µg/mL (≈ 69.9 µM) | > 100 µg/mL | > 100 µg/mL | –
CCCCCCCCCCCCCCCC(=O)OC[C@@H]1NC(=O)[C@H]([C@H](O[C@@H]2O[C@H](CN)[C@@H](O)[C@H]2O)[C@H]2O[C@@H](n3ccc(=O)[nH]c3=O)[C@H](O)[C@@H]2O)NC1=O | 100 µg/mL (≈ 132 µM) | 50 µg/mL (≈ 66.1 µM) | 35% | 25 µg/mL (≈ 33.1 µM) | 25 µg/mL (≈ 33.1 µM) | 100 µg/mL (≈ 132 µM) | 50 µg/mL (≈ 66.1 µM) | 100 µg/mL (≈ 132 µM) | 25 µg/mL (≈ 33.1 µM) | 100 µg/mL (≈ 132 µM)
NC[C@H]1O[C@@H](O[C@H]([C@H]2O[C@@H](n3ccc(=O)[nH]c3=O)[C@H](O)[C@@H]2O)[C@@H]2NC(=O)[C@H](COC(=O)c3ccc(-c4ccccc4)cc3)NC2=O)[C@H](O)[C@@H]1O | 100 µg/mL (≈ 143 µM) | > 100 µg/mL | 48% | > 100 µg/mL | > 100 µg/mL | > 100 µg/mL | 100 µg/mL (≈ 143 µM) | > 100 µg/mL | > 100 µg/mL | –
